This note sets out measurements from ChEMBL document CHEMBL4385657, “A fragment-like approach to PYCR1 inhibition” (Bioorg Med Chem Lett, 2019).

Activity calls are given as the source filed them. The rule behind the calls is not given here.

The test system of data set [1] is SUM-159-PT. Nature of the data set: Effect on methionine content in human SUM159PT cells at 100 uM by LC-MS analysis relative to control. The format is functional, cell-based. A digest of the protocol:
(§1)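 Human breast cancer SUM-159-PT cells were incubated with test agent at 1, 5, 20 and 100 µM (or at 100 µM alone). The cells were then lysed, and proline and the essential amino acids were quantified by LC-MS. Each amino acid level was compared against an untreated control culture.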

Data set [2] relates to SUM-159-PT. Nature of the data set: Effect on valine content in human SUM159PT cells at 100 uM by LC-MS analysis relative to control. The format is functional, cell-based. In short, it runs like this:
as §1

In data set [3] the test system is SUM-159-PT. Kind of data set: Effect on leucine content in human SUM159PT cells at 100 uM by LC-MS analysis relative to control. The format is functional, cell-based. A digest of the protocol: as §1
For data set [4], the system named is SUM-159-PT. Nature of the data set: Effect on tryptophan content in human SUM159PT cells at 100 uM by LC-MS analysis relative to control. The format is functional, cell-based. In short, it runs like this: as §1
The subject of data set [5] is SUM-159-PT. Kind of data set: Effect on phenylalanine content in human SUM159PT cells at 100 uM by LC-MS analysis relative to control. The format is functional, cell-based. A digest of the protocol:
as §1

For data set [6], the system named is SUM-159-PT. Nature of the data set: Effect on isoleucine content in human SUM159PT cells at 100 uM by LC-MS analysis relative to control. The format is functional, cell-based. In short, it runs like this: as §1
The target of data set [7] is T1, Pyrroline-5-carboxylate reductase 1, mitochondrial (Homo sapiens, UniProt P32322).
T1 sequence (P32322 whole entry): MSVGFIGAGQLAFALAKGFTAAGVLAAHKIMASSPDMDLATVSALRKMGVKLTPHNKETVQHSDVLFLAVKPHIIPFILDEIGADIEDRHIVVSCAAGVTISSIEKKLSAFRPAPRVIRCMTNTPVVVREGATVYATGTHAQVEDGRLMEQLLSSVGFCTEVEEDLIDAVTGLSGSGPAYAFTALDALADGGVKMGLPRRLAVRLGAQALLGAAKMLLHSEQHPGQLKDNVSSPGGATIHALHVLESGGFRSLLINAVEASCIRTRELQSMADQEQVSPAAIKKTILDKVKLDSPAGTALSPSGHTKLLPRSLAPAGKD
Nature of the data set: Inhibition of 6x-His-tagged and SUMO tagged human PYCR1 expressed in Escherichia coli BL21 (DE3) cells assessed as reduction in NADH oxidation incubated for 1 hr.

Data set [8] relates to SUM-159-PT. Kind of data set: Toxicity in human SUM159PT cells assessed as reduction in cell viability at 100 uM. Type of data set: cell-based.
For data set [9], the system named is SUM-159-PT. Nature of the data set: Effect on isoleucine content in human SUM159PT cells at 1 to 100 uM by LC-MS analysis relative to control. Type of data set: ADME, cell-based. A digest of the protocol:
as §1

For data set [10], the system named is SUM-159-PT. Kind of data set: Effect on tryptophan content in human SUM159PT cells at 1 to 100 uM by LC-MS analysis relative to control. Type of data set: ADME, cell-based. A digest of the protocol: as §1
The target in data set [11] is T2, Amine oxidase [flavin-containing] B (Homo sapiens, UniProt P27338).
T2 sequence (P27338 whole entry): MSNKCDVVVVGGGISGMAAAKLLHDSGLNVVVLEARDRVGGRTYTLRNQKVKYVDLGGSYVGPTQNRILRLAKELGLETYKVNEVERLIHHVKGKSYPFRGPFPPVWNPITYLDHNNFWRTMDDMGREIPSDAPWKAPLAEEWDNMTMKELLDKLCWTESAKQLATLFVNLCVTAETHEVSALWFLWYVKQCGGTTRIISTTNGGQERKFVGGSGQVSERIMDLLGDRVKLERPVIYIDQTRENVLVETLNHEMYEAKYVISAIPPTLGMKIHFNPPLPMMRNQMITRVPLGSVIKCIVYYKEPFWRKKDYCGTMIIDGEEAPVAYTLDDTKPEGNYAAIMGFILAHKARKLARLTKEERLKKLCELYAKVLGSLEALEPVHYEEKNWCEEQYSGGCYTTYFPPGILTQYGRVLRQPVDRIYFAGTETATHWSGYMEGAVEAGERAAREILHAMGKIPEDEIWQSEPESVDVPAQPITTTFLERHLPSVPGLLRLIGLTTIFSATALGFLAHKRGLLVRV
Nature of the data set: Inhibition of MAOB (unknown origin).

Data set [12] concerns SUM-159-PT. Kind of data set: Effect on valine content in human SUM159PT cells at 1 to 100 uM by LC-MS analysis relative to control. The format is ADME, cell-based. In short, it runs like this:
as §1

The test system of data set [13] is SUM-159-PT. Kind of data set: Effect on methionine content in human SUM159PT cells at 1 to 100 uM by LC-MS analysis relative to control. Type of data set: ADME, cell-based. In short, it runs like this:
as §1

The subject of data set [14] is SUM-159-PT. Kind of data set: Effect on phenylalanine content in human SUM159PT cells at 1 to 100 uM by LC-MS analysis relative to control. Type of data set: ADME, cell-based. In short, it runs like this:
as §1

In data set [15] the test system is SUM-159-PT. Nature of the data set: Effect on leucine content in human SUM159PT cells at 1 to 100 uM by LC-MS analysis relative to control. Type of data set: ADME, cell-based. In short, it runs like this: as §1

For `C#CCN(C)Cc1ccccc1` [PARGYLINE], the result in the data set with SUM-159-PT [1], in the data set on SUM-159-PT [2], in the data set on SUM-159-PT [3], in the data set on SUM-159-PT [4], in the data set on SUM-159-PT [5] and with SUM-159-PT [6] was inactive. The IC50 (in general, the concentration at which inhibition is half-maximal) in data set [7] stood at 198 µM.
As to `C#CCN(CC(=O)OC(C)(C)C)Cc1ccc(Br)cc1`, the IC50 in data set [7] was greater than 500 µM.
Still for that read-out and setting: next, `C#CCN(CCC)Cc1ccc(Br)cc1`: greater than 500 µM; `C#CCN(CCC=C)Cc1ccc(Br)cc1`: greater than 500 µM; `C#CCN(C)Cc1ccc(Cl)cc1`: 13 µM.
The same measure, in the same setting: next, `C=CCN(C)Cc1ccc(Br)cc1`: greater than 500 µM.
Consider `C#CCN(C)Cc1ccc(Br)cc1OC`, for which the IC50 in data set [7] was 21 µM.
The same measure, in the same setting: with `C#CCN(C)Cc1ccc(-c2ccc(F)cc2)cc1` the figure was 211 µM; with `C#CCN1CCc2cc(Br)ccc2C1`, greater than 500 µM.
Consider `C#CCN(C)Cc1ccc(Cl)cc1Br`, for which the IC50 in [7] is 66 µM.
Still for that read-out and setting: next, `C#CCN1Cc2ccc(Br)cc2C1`: greater than 500 µM; `C#CCN(C)C(C)c1ccc(Br)cc1` (centres undefined): 316 µM.
Consider `CC#CCN(C)Cc1ccc(Br)cc1`, for which the IC50 in data set [7] stood at 16 µM.
With `C#CCN(C)Cc1ccc(OC)cc1OC`, the IC50 in data set [7] is greater than 500 µM.
Take `C#CCN(C)Cc1ccc(-c2ccccc2)cc1`: in data set [7], the IC50 was found to be 315 µM.
`C#CCN(C)Cc1cccc(Cl)c1`: in [7], the IC50 was found to be 52 µM.
On to `C#CCN(C)Cc1ccc(C)cc1C`, for which, in data set [7], the IC50 is 55 µM.
Regarding `C#CCCN(C)Cc1ccc(Br)cc1`, the IC50 in data set [7] is greater than 500 µM.
Regarding `C#CC(C)N(C)Cc1ccc(Br)cc1` (centres undefined), the half-inhibitory concentration (IC50) in data set [7] is 394 µM.
`C#CCN(C)Cc1cc(Br)cs1`: in [7], the concentration for half-maximal inhibition (IC50) is greater than 500 µM.
Still for that read-out and setting: with `C#CCN(C)Cc1ccc(Cl)c(Cl)c1` the figure was 13.6 µM; with `C#CCN(C)Cc1ccc(Cl)cc1Cl`, 9.2 µM; with `C#CCN(C)Cc1ccc(F)cc1`, 311 µM.
As for `C#CCN(C)Cc1ccc(Br)cc1Cl`, the IC50 in data set [7] was determined as 34 µM.
Turning to `C#CCN(C)Cc1ccc(C(C)C)cc1`, in data set [7], the IC50 was determined as 142 µM.
As to `CCCN(C)Cc1ccc(Br)cc1`, the concentration for half-maximal inhibition (IC50) in data set [7] turned out to be 337 µM.
The same measure, in the same setting: with `C#CCN(C)Cc1ccc(C(C)=O)cc1` the figure was 184 µM; with `C#CCN(Cc1ccc(Br)cc1)C(C)=O`, greater than 500 µM.
In the case of `C#CCN(C)Cc1ccc(Br)cc1F`, the IC50 in data set [7] worked out at 42 µM.
The same measure, in the same setting: with `C#CCN(C)Cc1ccccc1[N+](=O)[O-]` the figure was greater than 500 µM; with `C#CCN(C)Cc1ccc(OC)cc1`, 38 µM.
For the compound `C#CCN(C)Cc1cc(C)no1`, the IC50 in data set [7] was greater than 500 µM.
For `C#CCN(C)Cc1ccc(Br)cc1C`, in data set [7], the IC50 was 38 µM.
On to `C#CCN(C)Cc1ccc(Br)cc1Br`, for which, in data set [7], the IC50 is 228 µM.
On the same count and under the same terms, with `C#CCN(C)Cc1cc(Cl)cc(Cl)c1` the figure was greater than 500 µM; with `C#CCN(C)Cc1ccc(I)cc1`, 9.7 µM; with `CN(CC#Cc1ccccc1)Cc1ccc(Br)cc1`, 71 µM.
The same measure, in the same setting: next, `C#CCN(CC)Cc1ccc(Br)cc1`: 58 µM; `C#CCN(C)Cc1ccccc1Br`: 200 µM; `C#CCN(Cc1ccc(Br)cc1)Cc1ccc(Br)cc1`: 92 µM.
On to `C#CCN(C)Cc1ccc(C#N)cc1`, for which the IC50 in [7] was greater than 500 µM.
Turning to `C#CCN(Cc1ccc(Br)cc1)CC1CC1`, the IC50 in data set [7] was greater than 500 µM.
The same measure, in the same setting: with `C#CCN(C)Cc1cccc([N+](=O)[O-])c1` the figure was 394 µM.
For `C#CCN(C)Cc1cccc(Br)c1`, the IC50 in [7] was found to be 276 µM.
For the compound `CNCc1ccc(Br)cc1`, the IC50 in data set [7] was 161 µM.
Regarding `C#CCN(C)Cc1ccc(C(F)(F)F)cc1`, the IC50 in data set [7] was determined as 65 µM.
Regarding `C#CCN(C)Cc1ccc2ccccc2c1`, the 50% inhibitory concentration (IC50) in data set [7] was 21 µM.
For the compound `C#CCN(C)Cc1ccc(F)cc1Br`, the IC50 in [7] was greater than 500 µM.
For `CN(Cc1ccc(Br)cc1)CC1CC1`, the IC50 in data set [7] is greater than 500 µM.
As for `C#CCN(C)Cc1ccc([N+](=O)[O-])cc1`, the IC50 in [7] stood at 43 µM.
The same measure, in the same setting: next, `C#CCN(C)Cc1ccc(Cl)c(C(F)(F)F)c1`: 43 µM.
For the compound `C#CCNCc1ccc(Br)cc1`, the IC50 in data set [7] is 99 µM.
For the compound `C#CCN(C)Cc1ccc(C)cc1`, in [7], the IC50 is 40 µM.
`C#CCN(Cc1ccc(Br)cc1)Cc1cc(C)no1`: the IC50 in data set [7] turned out to be 100 µM.
`C#CCN(Cc1ccc(Br)cc1)S(C)(=O)=O`: the concentration for half-maximal inhibition (IC50) in data set [7] was greater than 500 µM.
For the compound `C#CCN(C)Cc1ccc(Br)cc1`, the Activity result with SUM-159-PT [8], in the data set with SUM-159-PT [9], in the data set with SUM-159-PT [10], with SUM-159-PT [12], in the data set on SUM-159-PT [13] and with SUM-159-PT [14] was “Non-Toxic” throughout. Further, in the data set on SUM-159-PT [15], the Activity result is given as “Non-Toxic”. The same compound had an IC50 in data set [11] of 0.3 µM.
For the compound `CN(Cc1ccccc1)Cc1ccc(Br)cc1`, in data set [7], the IC50 is greater than 500 µM.
Turning to `C#CCN(C)Cc1c(Cl)cccc1Cl`, the IC50 in data set [7] was greater than 500 µM.
In the case of `C#CCN(C)Cc1ccccc1Cl`, the IC50 in data set [7] came out at 139 µM.
`C#CCN(C)CCc1ccc(Br)cc1`: the IC50 in data set [7] is greater than 500 µM.
The same measure, in the same setting: with `C#CCN(Cc1ccc(Br)cc1)C(C)C` the figure was greater than 500 µM.
